# Measurements taken from ChEMBL document CHEMBL4715860 (J Med Chem, 2020).
# Legend:
# CYP1A1 = target: T1, CYP1A1 (Homo sapiens, UniProt P04798); assay: Drug metabolism assessed as human recombinant CYP1A1 expressed in baculovirus infected insect cells-mediated metabolism by measuring parent compound remaining at 1 uM incubated for 60 mins in presence of NADPH regenerating system by UHPLC based LC-MS analysis; format: ADME; conditions: read-out: Stabilty
# T1 sequence (P04798 whole entry): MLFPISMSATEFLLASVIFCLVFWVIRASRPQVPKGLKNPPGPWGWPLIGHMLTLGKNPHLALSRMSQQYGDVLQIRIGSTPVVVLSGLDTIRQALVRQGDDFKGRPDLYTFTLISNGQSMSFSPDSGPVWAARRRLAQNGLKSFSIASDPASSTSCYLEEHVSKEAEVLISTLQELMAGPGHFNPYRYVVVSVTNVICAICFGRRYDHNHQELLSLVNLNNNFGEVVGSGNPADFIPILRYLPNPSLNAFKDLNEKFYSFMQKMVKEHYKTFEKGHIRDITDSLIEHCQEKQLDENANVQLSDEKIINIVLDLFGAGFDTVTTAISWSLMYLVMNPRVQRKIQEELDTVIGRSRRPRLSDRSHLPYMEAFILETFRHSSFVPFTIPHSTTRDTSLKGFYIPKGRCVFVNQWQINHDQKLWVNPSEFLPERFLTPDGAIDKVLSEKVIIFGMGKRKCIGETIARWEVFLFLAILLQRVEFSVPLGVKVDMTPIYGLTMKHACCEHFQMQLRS
# [1] = target: Phosphatidylinositol 4,5-bisphosphate 3-kinase catalytic subunit beta isoform (Homo sapiens, UniProt P42338); assay: Binding affinity to wild-type human partial length PIK3CB (P118 to S1070 residues) expressed in HEK293 cells measured after 1 hr by Kinomescan method; format: cell-based
# Phosphatidylinositol 4,5-bisphosphate 3-kinase catalytic subunit beta isoform, sequence (P42338 whole entry, the tested form may be a part, canonical isoform): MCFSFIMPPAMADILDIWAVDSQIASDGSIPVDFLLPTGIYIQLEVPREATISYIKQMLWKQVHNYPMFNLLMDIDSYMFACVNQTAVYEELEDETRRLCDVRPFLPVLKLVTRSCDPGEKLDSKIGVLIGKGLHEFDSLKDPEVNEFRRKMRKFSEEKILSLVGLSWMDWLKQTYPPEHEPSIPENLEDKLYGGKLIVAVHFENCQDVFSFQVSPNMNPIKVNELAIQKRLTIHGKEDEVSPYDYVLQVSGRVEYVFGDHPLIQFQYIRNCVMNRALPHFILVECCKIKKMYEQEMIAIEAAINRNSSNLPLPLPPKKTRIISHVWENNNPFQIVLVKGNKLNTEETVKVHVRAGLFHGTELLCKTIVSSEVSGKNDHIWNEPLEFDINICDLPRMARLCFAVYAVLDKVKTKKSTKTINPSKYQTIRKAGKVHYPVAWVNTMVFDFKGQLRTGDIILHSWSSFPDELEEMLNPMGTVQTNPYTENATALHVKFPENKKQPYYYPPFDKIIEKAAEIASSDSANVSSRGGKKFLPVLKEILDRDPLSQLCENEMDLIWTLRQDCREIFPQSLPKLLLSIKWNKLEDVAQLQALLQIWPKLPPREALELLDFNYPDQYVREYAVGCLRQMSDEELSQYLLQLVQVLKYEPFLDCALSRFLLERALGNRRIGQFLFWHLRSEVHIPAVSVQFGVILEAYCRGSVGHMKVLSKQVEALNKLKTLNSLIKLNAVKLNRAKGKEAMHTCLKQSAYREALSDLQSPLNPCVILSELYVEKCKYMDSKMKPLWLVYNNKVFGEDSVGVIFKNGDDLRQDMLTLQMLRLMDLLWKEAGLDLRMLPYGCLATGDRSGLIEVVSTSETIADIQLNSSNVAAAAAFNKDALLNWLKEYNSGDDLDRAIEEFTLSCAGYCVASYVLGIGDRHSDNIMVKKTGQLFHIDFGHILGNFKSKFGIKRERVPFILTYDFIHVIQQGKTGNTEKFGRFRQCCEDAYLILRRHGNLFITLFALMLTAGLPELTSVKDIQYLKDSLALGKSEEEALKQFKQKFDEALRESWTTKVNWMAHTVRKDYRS
# How it was run: (§1)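 Compound given as an 11-point threefold series from 30 μM, in technical duplicate. Kd from a Hill fit with slope fixed at −1.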
# [2] = target: T2, Phosphatidylinositol 4,5-bisphosphate 3-kinase catalytic subunit delta isoform (Homo sapiens, UniProt O00329); assay: Binding affinity to wild-type human partial length PIK3CD (R108 to Q1044 residues) expressed in HEK293 cells measured after 1 hr by Kinomescan method; format: cell-based; how it was run: as §1
# T2 sequence (O00329 whole entry): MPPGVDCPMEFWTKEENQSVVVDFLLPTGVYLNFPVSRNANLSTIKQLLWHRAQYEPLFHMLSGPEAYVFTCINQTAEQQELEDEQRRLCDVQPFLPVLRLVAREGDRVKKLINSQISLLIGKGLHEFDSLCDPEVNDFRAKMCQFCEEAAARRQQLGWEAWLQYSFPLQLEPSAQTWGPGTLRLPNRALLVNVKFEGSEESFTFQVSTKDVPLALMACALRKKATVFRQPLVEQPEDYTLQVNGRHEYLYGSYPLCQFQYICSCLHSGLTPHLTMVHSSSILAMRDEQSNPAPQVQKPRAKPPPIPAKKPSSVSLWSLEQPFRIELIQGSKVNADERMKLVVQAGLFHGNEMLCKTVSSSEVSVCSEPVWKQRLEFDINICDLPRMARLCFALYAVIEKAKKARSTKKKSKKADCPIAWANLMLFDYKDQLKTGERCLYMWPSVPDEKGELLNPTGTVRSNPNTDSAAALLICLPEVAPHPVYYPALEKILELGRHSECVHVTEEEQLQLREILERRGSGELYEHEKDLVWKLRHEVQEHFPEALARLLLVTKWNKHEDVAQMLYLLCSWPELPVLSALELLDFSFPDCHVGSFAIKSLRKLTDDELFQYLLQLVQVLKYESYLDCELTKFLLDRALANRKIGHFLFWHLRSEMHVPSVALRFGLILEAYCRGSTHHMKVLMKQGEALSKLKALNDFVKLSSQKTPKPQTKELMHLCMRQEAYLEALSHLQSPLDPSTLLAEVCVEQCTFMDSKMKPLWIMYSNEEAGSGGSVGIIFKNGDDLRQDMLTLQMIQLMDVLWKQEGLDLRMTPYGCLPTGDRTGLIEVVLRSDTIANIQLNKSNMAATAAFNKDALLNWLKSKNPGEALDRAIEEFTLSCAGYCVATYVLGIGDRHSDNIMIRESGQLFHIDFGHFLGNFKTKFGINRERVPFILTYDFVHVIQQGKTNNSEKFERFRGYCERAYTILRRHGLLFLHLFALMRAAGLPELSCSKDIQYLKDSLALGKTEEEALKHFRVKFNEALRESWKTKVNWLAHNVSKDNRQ
# [3] = target: Phosphatidylinositol 4,5-bisphosphate 3-kinase catalytic subunit alpha isoform (Homo sapiens, UniProt P42336); assay: Binding affinity to wild-type human partial length PIK3CA (R108 to N1068 residues) expressed in HEK293 cells measured after 1 hr by Kinomescan method; format: cell-based; how it was run: as §1
# Phosphatidylinositol 4,5-bisphosphate 3-kinase catalytic subunit alpha isoform, sequence (P42336 whole entry, the tested form may be a part, canonical isoform): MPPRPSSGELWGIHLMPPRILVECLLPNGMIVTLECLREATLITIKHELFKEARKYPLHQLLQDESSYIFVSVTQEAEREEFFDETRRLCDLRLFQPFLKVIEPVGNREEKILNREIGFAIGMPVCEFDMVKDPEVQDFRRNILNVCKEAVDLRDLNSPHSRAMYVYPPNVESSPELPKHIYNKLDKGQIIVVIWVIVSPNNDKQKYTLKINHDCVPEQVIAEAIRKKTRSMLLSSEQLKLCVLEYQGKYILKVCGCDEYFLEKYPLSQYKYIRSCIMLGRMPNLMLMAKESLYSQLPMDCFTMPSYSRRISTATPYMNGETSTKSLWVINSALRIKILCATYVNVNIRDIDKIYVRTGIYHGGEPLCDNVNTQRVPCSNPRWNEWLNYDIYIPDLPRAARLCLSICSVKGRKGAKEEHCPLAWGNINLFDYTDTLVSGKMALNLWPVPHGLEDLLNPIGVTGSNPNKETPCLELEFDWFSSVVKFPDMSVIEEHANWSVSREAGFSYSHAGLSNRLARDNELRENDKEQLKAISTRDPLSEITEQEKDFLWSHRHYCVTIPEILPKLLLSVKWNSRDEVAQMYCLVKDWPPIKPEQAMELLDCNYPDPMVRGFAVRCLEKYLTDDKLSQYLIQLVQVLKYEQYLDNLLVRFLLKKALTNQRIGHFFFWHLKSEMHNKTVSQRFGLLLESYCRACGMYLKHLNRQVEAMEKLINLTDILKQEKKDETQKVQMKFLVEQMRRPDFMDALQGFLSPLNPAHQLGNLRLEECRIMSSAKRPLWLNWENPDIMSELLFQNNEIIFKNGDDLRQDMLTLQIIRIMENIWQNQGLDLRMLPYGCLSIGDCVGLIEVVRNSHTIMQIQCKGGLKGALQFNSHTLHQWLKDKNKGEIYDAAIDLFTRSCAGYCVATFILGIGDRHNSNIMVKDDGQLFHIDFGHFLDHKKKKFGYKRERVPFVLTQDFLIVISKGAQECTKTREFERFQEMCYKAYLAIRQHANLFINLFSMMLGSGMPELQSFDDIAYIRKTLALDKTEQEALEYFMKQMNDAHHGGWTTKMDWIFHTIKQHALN
# [4] = target: Phosphatidylinositol 4,5-bisphosphate 3-kinase catalytic subunit gamma isoform (Homo sapiens, UniProt P48736); assay: Binding affinity to wild-type human partial length PIK3CG (S144 to A1102 residues) expressed in HEK293 cells measured after 1 hr by Kinomescan method; format: cell-based; how it was run: as §1
# Phosphatidylinositol 4,5-bisphosphate 3-kinase catalytic subunit gamma isoform, sequence (P48736 whole entry, the tested form may be a part, canonical isoform): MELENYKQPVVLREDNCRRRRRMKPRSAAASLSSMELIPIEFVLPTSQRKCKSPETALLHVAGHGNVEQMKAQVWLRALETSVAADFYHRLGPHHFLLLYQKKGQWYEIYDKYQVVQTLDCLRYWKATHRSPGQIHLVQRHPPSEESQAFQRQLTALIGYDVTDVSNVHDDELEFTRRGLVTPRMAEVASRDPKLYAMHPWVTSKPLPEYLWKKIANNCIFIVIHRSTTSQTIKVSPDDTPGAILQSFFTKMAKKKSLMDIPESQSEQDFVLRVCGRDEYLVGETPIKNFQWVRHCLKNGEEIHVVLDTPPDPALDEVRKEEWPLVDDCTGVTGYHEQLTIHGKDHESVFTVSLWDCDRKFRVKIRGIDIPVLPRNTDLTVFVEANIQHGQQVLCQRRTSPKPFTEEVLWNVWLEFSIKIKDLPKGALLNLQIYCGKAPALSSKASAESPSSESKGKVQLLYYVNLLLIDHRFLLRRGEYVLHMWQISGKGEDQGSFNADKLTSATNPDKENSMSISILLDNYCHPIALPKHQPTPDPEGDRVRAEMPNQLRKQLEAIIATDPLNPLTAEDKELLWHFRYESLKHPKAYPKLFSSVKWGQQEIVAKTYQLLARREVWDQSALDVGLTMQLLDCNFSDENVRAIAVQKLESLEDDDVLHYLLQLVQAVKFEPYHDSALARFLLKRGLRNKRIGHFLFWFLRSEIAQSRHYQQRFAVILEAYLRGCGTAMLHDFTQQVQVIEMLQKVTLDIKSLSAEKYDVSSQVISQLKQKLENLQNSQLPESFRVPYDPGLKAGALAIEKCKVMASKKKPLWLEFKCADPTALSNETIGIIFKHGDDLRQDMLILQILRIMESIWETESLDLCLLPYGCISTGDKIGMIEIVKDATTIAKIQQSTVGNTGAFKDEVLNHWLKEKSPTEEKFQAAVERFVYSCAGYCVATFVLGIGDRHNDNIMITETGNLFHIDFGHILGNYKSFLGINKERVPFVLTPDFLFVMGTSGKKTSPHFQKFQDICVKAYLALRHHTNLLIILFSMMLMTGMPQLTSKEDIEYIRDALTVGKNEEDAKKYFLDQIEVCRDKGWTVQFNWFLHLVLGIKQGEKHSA
# [5] = target: Phosphatidylinositol 3-kinase catalytic subunit type 3 (Homo sapiens, UniProt Q8NEB9); assay: Binding affinity to wild-type human partial length VPS34 (S282 to H879 residues) expressed in HEK293 cells measured after 1 hr by Kinomescan method; format: cell-based; how it was run: as §1
# Phosphatidylinositol 3-kinase catalytic subunit type 3, sequence (Q8NEB9 whole entry, the tested form may be a part): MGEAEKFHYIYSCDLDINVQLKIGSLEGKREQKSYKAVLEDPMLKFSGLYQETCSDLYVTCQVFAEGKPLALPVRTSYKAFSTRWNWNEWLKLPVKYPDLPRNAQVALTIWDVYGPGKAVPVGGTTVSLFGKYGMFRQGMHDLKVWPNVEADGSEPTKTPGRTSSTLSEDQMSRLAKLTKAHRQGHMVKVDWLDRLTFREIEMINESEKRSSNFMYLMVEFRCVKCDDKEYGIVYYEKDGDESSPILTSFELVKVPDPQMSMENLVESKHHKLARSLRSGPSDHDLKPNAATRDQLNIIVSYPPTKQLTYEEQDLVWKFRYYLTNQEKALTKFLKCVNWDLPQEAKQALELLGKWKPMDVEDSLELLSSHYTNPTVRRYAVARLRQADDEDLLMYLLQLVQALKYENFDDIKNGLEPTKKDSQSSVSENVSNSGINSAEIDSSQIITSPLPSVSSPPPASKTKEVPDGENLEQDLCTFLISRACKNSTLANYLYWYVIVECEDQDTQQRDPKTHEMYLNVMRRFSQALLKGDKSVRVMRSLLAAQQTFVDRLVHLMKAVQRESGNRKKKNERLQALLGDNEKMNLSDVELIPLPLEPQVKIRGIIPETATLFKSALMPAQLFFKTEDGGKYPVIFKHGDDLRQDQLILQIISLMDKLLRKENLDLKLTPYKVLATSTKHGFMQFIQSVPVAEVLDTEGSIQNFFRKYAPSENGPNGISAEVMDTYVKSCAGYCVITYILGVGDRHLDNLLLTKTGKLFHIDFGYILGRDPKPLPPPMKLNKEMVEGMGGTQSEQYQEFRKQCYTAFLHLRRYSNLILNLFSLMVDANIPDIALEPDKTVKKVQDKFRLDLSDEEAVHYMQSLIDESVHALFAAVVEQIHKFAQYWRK
# [6] = target: T3, Serine/threonine-protein kinase mTOR (Homo sapiens, UniProt P42345); assay: Binding affinity to wild-type human partial length MTOR (L1382 to W2549 residues) expressed in HEK293 cells measured after 1 hr by Kinomescan method; format: cell-based; how it was run: as §1
# [7] = Inhibition of mTOR2 in human A2058 cells assessed as reduction in PKB/Akt phosphorylation at Ser473 incubated for 1 hr by Western blot analysis; format: cell-based; conditions: A2058, 1 h
# How it was run: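 A2058 cells grown 24 h at 37 °C, then exposed to inhibitor or DMSO for 1 h. Cells were PFA-fixed and stained for pPKB Ser473 or pS6 Ser235/236 by in-cell western with IR-dye secondary antibodies. Signal normalized to tubulin and to DMSO. IC50 from a 7-point (triplicate) or 11-point (duplicate) 1:2 series.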
# [8] = target: Phosphatidylinositol 4-kinase beta (Homo sapiens, UniProt Q9UBF8); assay: Binding affinity to wild-type human full length PIK4CB (M1 to M828 residues) expressed in HEK293 cells measured after 1 hr by Kinomescan method; format: cell-based; how it was run: as §1
# Phosphatidylinositol 4-kinase beta, sequence (Q9UBF8 whole entry, the tested form may be a part): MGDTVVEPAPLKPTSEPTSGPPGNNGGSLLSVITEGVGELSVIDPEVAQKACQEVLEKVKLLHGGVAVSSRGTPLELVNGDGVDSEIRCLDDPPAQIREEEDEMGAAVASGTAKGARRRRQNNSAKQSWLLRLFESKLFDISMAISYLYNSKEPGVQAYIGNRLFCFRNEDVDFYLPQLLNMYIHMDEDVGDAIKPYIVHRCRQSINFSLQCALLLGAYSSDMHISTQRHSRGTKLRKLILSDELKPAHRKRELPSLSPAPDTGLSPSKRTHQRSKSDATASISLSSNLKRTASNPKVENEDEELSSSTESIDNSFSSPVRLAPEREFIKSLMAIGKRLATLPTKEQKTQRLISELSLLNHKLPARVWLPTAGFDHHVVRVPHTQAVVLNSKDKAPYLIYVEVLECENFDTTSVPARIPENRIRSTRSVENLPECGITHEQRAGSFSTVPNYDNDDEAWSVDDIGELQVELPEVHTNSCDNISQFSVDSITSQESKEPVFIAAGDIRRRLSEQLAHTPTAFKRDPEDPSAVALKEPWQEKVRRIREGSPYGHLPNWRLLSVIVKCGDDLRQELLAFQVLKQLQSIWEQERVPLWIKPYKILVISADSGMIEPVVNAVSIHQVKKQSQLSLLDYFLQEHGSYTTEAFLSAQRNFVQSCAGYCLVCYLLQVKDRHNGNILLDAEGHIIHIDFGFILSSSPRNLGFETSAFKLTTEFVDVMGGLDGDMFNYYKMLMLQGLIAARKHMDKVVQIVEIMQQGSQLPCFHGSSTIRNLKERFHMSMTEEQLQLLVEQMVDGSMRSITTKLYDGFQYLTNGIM
# [9] = target: T3, Serine/threonine-protein kinase mTOR; assay: Inhibition of alexa fluor 647-labeled kinase tracer 314 binding to recombinant human N-terminal GST-tagged mTOR (1360 to 2549 residues) expressed in baculovirus expression system measured after 60 mins by TR-FRET based LanthaScreen Eu kinase binding assay
"remaining at 1 h, 1 µM (CYP1A1) [%]",Kd [1] [nM],Kd [2] [nM],Kd [3] [nM],Kd [4] [nM],Kd [5] [nM],Kd [6] [nM],IC50 [7] [nM],Kd [8] [nM],Ki [9] [nM],SMILES
1.9,1350,2450,81,595,28,0.88,191,> 30000,4.7,C[C@@H]1COCCN1c1nc(-c2cnc(N)cc2C(F)F)nc(N2CCOCC2(C)C)n1
45.1,1450,3500,110,1350,65,0.67,96,> 30000,3.6,C[C@@H]1COCCN1c1nc(-c2cnc(N)cc2C(F)F)nc(N2[C@H](C)COC[C@@H]2C)n1
